This note sets out measurements from ChEMBL document CHEMBL1126990, “Design and synthesis of 18F-labeled neurotoxic analogs of MPTP” (J Med Chem, 1993).

Structures are written as SMILES.

Assay type in all cases: ADME
Series [1] in a line: separate experiments, n=5). The method, boiled down:
(§1)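 Rat liver MAO (crude P2 mitochondrial fraction from adult male Wistar rats, in pH 7.4 phosphate buffer) incubated with substrate at 30 μM to 5 mM; colorimetric detection of H2O2 formed. Blanks contained 0.1 mM pargyline. Vmax and Km from linear regression of Lineweaver-Burk plots; means ± SE of n separate experiments; ANOVA with post-hoc Scheffe test.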

The species named for the next series is Rattus norvegicus. Kind of series: Maximal rate (Vmax) for oxidation by rat liver MAO (results are means of number of separate experiments, n=5). The method, boiled down: as §1
Series [2] in a line: Ratio between Vmax and Km. The method, boiled down:
as §1

One may read the Km as the concentration of substrate that gives half-maximal velocity. Usually Vmax stands for the rate approached at saturating substrate. As for `CN1CC=C(c2ccccc2)CC1`, the Km in series [1] amounted to 90 µM. In addition, the Vmax in the series filed under Rattus norvegicus is 218 nM hr-1 (mg of protein)-1. The Ratio in series [2] is 2.42.
